The data set is described as follows: Toxicity liver stage against HepG2, at 10uM. In kind it is cell-based. On the set-up: test concentration 10 uM, cell line HepG2-A16-CD81EGFP. To be noted: human, HepG2-A16-CD81EGFP cells; read-out: INHIBITION
Summed up:
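Uninfected HepG2-A16-CD81EGFP cells, 3 × 10^3 per well, 1536-well, plated on prespotted compound at 10 μM final, parasite-free screening media added to match infected plates; puromycin 10 μM positive, DMSO 0.5% negative; run in parallel with 48 h PbLuc assay at 37 °C, 5% CO2; viability by CellTiter-Glo luminescence, normalized to controls.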
Regarding `CN1C(=O)COc2ccc(C(=O)Cn3cnc4ccsc4c3=O)cc21`, the cytotoxicity at 10 µM was determined as 8.69%.

In the case of `COc1ccccc1[C@@H]1CN(C(=O)Cc2csc(C)n2)C[C@H]1C(=O)O`, the cytotoxicity at 10 µM was -8.25%.

As for `Cc1nc(S(=O)(=O)N2CCSC3(CCCCC3)C2)cn1C`, the cytotoxicity at 10 µM is -9.2%.

With `O=C(NCCOc1ccc2c(c1)CCC2)N1CCS(=O)(=O)CC1`, the cytotoxicity at 10 µM is -1.71%.

As for `Cc1noc(C2CCN(C(=O)c3cccs3)CC2)n1`, the cytotoxicity at 10 µM was -1.22%.

`CCOCCCNC(=O)c1cn(CC)nc1C`: the cytotoxicity at 10 µM was 5.37%.

Take `O=C(c1ccno1)N1CCn2cc(CN3CCCCC3)nc2C1`: the cytotoxicity at 10 µM was -77.2%.

As for `Cc1ccc(N2CCO[C@H]3CN(CC4CC4)C[C@H]32)nn1`, the cytotoxicity at 10 µM is -7.93%.

In the case of `Cc1csc(N2CCN(C(=O)C3(C#N)CCCCC3)CC2)n1`, the cytotoxicity at 10 µM is -8.45%.

Regarding `O=C(C1CCOCC1)N1CCc2ncc(CN3CCCCC3)n2CC1`, the cytotoxicity at 10 µM was -78.4%.

As to `CC(C)NC(=O)C1c2c(ncn2C(C)C)CCN1Cc1ccccc1` (stereo not given), the cytotoxicity at 10 µM turned out to be 0.167%.

Regarding `Cc1cc(C)c2nc(CN3CCC(CN)C3)cc(O)c2c1` (stereo not given), the cytotoxicity at 10 µM was -14.8%.

As to `CCc1nc2ccccc2c(=O)n1CC1(O)CCN(CC(=O)OC)CC1`, the cytotoxicity at 10 µM was -4.99%.

Take `COc1ccc(CNCc2c(C(C)C)nn(C)c2N(C)C)cn1`: the cytotoxicity at 10 µM is -3.92%.

Turning to `CC(C)c1nc(C2CCCN(C(=O)CN3CCN(C)CC3)C2)no1` (stereo not given), the cytotoxicity at 10 µM is 3.8%.

`CC(C)N1CCC(CNCc2c[nH]nc2C(C)(C)C)C1` (stereo not given): the cytotoxicity at 10 µM was -2.16%.

Regarding `CN1C(=O)[C@@H]2CC[C@H]1CN(C(=O)c1csc(Cc3ccccc3)n1)C2`, the cytotoxicity at 10 µM was determined as 3.75%.

In the case of `CC(=O)N(C)Cc1ccccc1NC(=O)c1ccccc1C`, the cytotoxicity at 10 µM came out at 1.18%.

As to `CC(C)c1nc(-c2ccc(=O)[nH]n2)n(-c2ccc3c(c2)OCO3)n1`, the cytotoxicity at 10 µM turned out to be 6.46%.

Turning to `CC(NC(N)=O)C(=O)NCc1ccc(Br)c(F)c1` (stereo not given), the cytotoxicity at 10 µM is 7.97%.

Regarding `c1cnnc(N2CCCC(NCc3cccc4c3OCCCO4)C2)c1` (stereo not given), the cytotoxicity at 10 µM was -19.8%.

As for `CCc1ccc(C2CCCCCN2C(=O)CNC(=O)C2CC2)o1` (stereo not given), the cytotoxicity at 10 µM was -7.25%.

`Cn1cccc1C(=O)N1CCN(Cc2ccncc2)c2ncccc2C1`: the cytotoxicity at 10 µM is -0.395%.

For `CNC(=O)C1Cn2ccnc2C2(CCN(C(=O)c3ccoc3C)CC2)O1` (stereo not given), the cytotoxicity at 10 µM is -157%.

`Cc1ccoc1C(=O)NC1CCN(Cc2csc3c(F)cccc23)CC1`: the cytotoxicity at 10 µM worked out at 1.13%.

`CC(C)CN(CC(=O)O)C(=O)c1ccc(F)cc1`: the cytotoxicity at 10 µM is -2.83%.

For `Cc1nnc(-c2cccc(C#N)c2)n1C1CCN(C2CC2)C1=O` (stereo not given), the cytotoxicity at 10 µM is -11.8%.

As for `Cc1nc(C)n(CC2CCCN(c3ncnc4ccccc34)C2)n1` (stereo not given), the cytotoxicity at 10 µM came out at 17.4%.

Take `CCNC(=O)N1CCC2(CC1)CCn1c(C3CC3)cnc12`: the cytotoxicity at 10 µM is 1.89%.

Take `Cc1ccc(CN(CCCN2CCOCC2)Cc2[nH]cnc2C)o1`: the cytotoxicity at 10 µM was -12.9%.

Regarding `Cc1ccc(CNC(CN2CCN(C)CC2)c2ccccc2)cc1` (stereo not given), the cytotoxicity at 10 µM was 9.19%.

Turning to `CC(C(=O)N1CCCN(Cc2cnn(C(C)C)c2)CC1)n1ccnc1` (stereo not given), the cytotoxicity at 10 µM was -11.8%.

Consider `Cn1cccc1C(=O)N1CCC2(CCCN(CC3CC3)C2=O)C1` (stereo not given), for which the cytotoxicity at 10 µM is -0.445%.

In the case of `COc1ncccc1NC(=O)N1CCC(C(=O)NC(C)C)CC1`, the cytotoxicity at 10 µM is -3.68%.

As to `COc1ccccc1NC(=O)NCCCn1nc2ccccn2c1=O`, the cytotoxicity at 10 µM is -18%.

`Cc1ccc(C(=O)O)cc1-c1cccc(C(C)N(C)C)c1` (stereo not given): the cytotoxicity at 10 µM is -3.17%.

With `CCS(=O)(=O)N1C[C@@H](O)[C@H](N2CCc3ccccc3C2)C1`, the cytotoxicity at 10 µM was -3.63%.

Take `CN1CCc2cc(C(CNS(=O)(=O)c3cccs3)N3CCCC3)ccc21` (stereo not given): the cytotoxicity at 10 µM came to 2.66%.

With `Cc1ccc(C(=O)Nc2cnn(CC(=O)NC3CCCC3)c2)c(=O)[nH]1`, the cytotoxicity at 10 µM is -4.09%.

Consider `Cn1cc(C2NC3(CCCC3)C(=O)N2CC2CC2)c(=O)n(C)c1=O` (stereo not given), for which the cytotoxicity at 10 µM was found to be 6.93%.

In the case of `Cc1nc2c(c(=O)n1C)CN(C(=O)C1CCN(C(=O)C3CCC3)CC1)C2`, the cytotoxicity at 10 µM is -3.54%.

`NS(=O)(=O)c1ccc(CNC(=O)c2ccc(Cl)cc2F)cc1`: the cytotoxicity at 10 µM is -1.59%.

Take `CC(=O)N[C@@H]1CN(S(=O)(=O)c2ccc(Cl)cc2)C[C@H]1O`: the cytotoxicity at 10 µM amounted to 7.03%.

With `CC(C)CN1CCC2(CCN(Cc3ccoc3)CC2)C1=O`, the cytotoxicity at 10 µM is 7.85%.

In the case of `C[C@@H]1CN(C(=O)C2(N3CCCCC3)Cc3ccccc3C2)C[C@H](C)O1`, the cytotoxicity at 10 µM was -0.238%.

For `Cc1ccc(N2CC3(CCN(S(=O)(=O)C4CC4)C3)C2)nn1`, the cytotoxicity at 10 µM came to 10.6%.

For `CC(C)(C)C(=O)N1CC(=O)N(Cc2ccco2)CC(O)C1` (stereo not given), the cytotoxicity at 10 µM came out at 4.79%.

Turning to `O=C(NCN1CCc2ccccc2C1)c1cnccn1`, the cytotoxicity at 10 µM amounted to 20.2%.

With `CCCc1nc(CNc2nc(C)nc3oc(C)nc23)cs1`, the cytotoxicity at 10 µM was -39.6%.

Regarding `Nc1nccc(NCc2cc3n(n2)CCCN(C(=O)C2CCC2)C3)n1`, the cytotoxicity at 10 µM was -6.49%.

Regarding `CC(=O)N1CCCC2(C1)CN(C(=O)Cc1ccccc1)CCO2` (stereo not given), the cytotoxicity at 10 µM was -83.9%.

As for `O=C1NCCN1C1CCN(Cc2nc(-c3ccoc3)no2)CC1`, the cytotoxicity at 10 µM is -9.06%.

As to `CC1(C)COCCN1C(=O)CCc1nc(-c2ccncc2)no1`, the cytotoxicity at 10 µM was -6.61%.

In the case of `CN1CCN(C(=O)[C@H]2C[C@@H]3CCN(c4ncc(F)cn4)C[C@@H]3O2)CC1`, the cytotoxicity at 10 µM is -6.69%.

Turning to `CC1(C)CN(C(=O)NCCc2ccn(-c3ccccc3)n2)CCO1`, the cytotoxicity at 10 µM is 2.21%.

Take `Cc1nc(CN(C)C2CCCN(c3cccnn3)C2)nc2ccccc12` (stereo not given): the cytotoxicity at 10 µM was -0.164%.

As for `CN[C@@H](CO)C(=O)NCc1cc2n(n1)CCCN(C1CCCCC1)C2`, the cytotoxicity at 10 µM was -3.14%.

Regarding `O=C(c1ccc(Br)cc1F)N1CCc2ccncc21`, the cytotoxicity at 10 µM was -1.16%.

For the compound `NC(=O)C1(c2cnccn2)CCCN1Cc1ccc(F)c(F)c1` (stereo not given), the cytotoxicity at 10 µM was -14%.

As for `Cc1cccc(C)c1OC1CN(Cc2cnc(N3CCCC3)nc2)C1`, the cytotoxicity at 10 µM amounted to 1.35%.

Regarding `Cc1cccc(CC(=O)N2CCN(c3nccn3C)CC2)c1`, the cytotoxicity at 10 µM came out at 8.68%.

Regarding `COc1ccc(-n2cccn2)c(CN2CCOCC(CN(C)C)C2)c1` (stereo not given), the cytotoxicity at 10 µM was -14.6%.

As to `CC(=O)c1ccc(N2CCN(C(=O)NCc3cc[nH]n3)CC2)cc1`, the cytotoxicity at 10 µM is -2.17%.

As to `COc1cc(C#N)ccc1OCC(=O)NS(=O)(=O)c1cccnc1`, the cytotoxicity at 10 µM came to 5.41%.

As for `O=C([C@@H]1COC[C@H]2CN(C3CCCC3)C[C@H]21)N1CCC(F)CC1`, the cytotoxicity at 10 µM was -103%.

Consider `CO[C@@H]1CCN(Cc2cccs2)[C@@H]2CN(Cc3ccncc3)C[C@@H]21`, for which the cytotoxicity at 10 µM worked out at 3.93%.

Regarding `Cc1cnc(N2C[C@@H]3[C@@H](C2)OCC(=O)N3CCN(C)C)nc1`, the cytotoxicity at 10 µM was -4.35%.

Take `CC(=O)N1CC(C)CN(Cc2ccon2)c2ccccc21` (stereo not given): the cytotoxicity at 10 µM was 2%.

In the case of `CCc1noc(CN(C)Cc2cc(Br)ccc2OC)n1`, the cytotoxicity at 10 µM amounted to 3.91%.

As for `CCCC1(CO)CCCN(C(=O)CN2CCN(CC)CC2)C1` (stereo not given), the cytotoxicity at 10 µM was determined as 0.854%.

Consider `COc1ccc(-n2ccnc2-c2cnc(N(C)C)nc2)cc1OC`, for which the cytotoxicity at 10 µM is -2.4%.

As to `O[C@H]1COCCN(Cc2cccc(C(F)(F)F)c2)C1`, the cytotoxicity at 10 µM is -1.8%.

On to `COc1ccc(-c2n[nH]c(C)c2CC(=O)NCC2CCOCC2)cc1`, for which the cytotoxicity at 10 µM is -4.28%.

On to `COc1cc(CNCc2ccc(C(C)O)cc2)cc2c1OCO2` (stereo not given), for which the cytotoxicity at 10 µM is -9.78%.

For the compound `CC(C)[C@@H]1CN(c2ncc(F)cn2)C[C@H]1NS(=O)(=O)N(C)C`, the cytotoxicity at 10 µM is 14%.

As to `CCSc1nnc(N2CCN(c3ccccc3)CC2)s1`, the cytotoxicity at 10 µM is -6.67%.

Take `CCCn1nc2c(cc1=O)CN(Cc1nc(C)c(C)o1)CC2`: the cytotoxicity at 10 µM was -6.16%.

With `CSCCC(=O)N1CCCCC1CCn1cccn1` (stereo not given), the cytotoxicity at 10 µM was -1.94%.

Take `CNC(=O)[C@@H](CC(C)C)N1CCC[C@H]1C(=O)N(C)Cc1cccnc1`: the cytotoxicity at 10 µM is 3.95%.

In the case of `CCCc1cc(C(=O)N2C[C@H](O)[C@@H](N3CCCC3)C2)ccn1`, the cytotoxicity at 10 µM is 5.92%.

Take `CC(C)(C)n1ncc2c1CCCC2NCc1ccsc1` (stereo not given): the cytotoxicity at 10 µM turned out to be 3.59%.

Consider `COc1cc(OC)c(CNC(=O)NCC(=O)N(C)C)c(OC)c1`, for which the cytotoxicity at 10 µM was 3.27%.

For `CNC(=O)N1CCN(C(=O)C(C)C)CC2(CC(=O)N(C)C2)C1` (stereo not given), the cytotoxicity at 10 µM was determined as 7.43%.

Turning to `Cc1ccc(CN2CCCn3c(nc(Cn4cncn4)cc3=O)C2)s1`, the cytotoxicity at 10 µM was -1.6%.

In the case of `Cc1ccc(O)c(C(=O)N2CCCC2c2nncn2CC(C)C)c1` (stereo not given), the cytotoxicity at 10 µM is -3.27%.

For `Cc1cc2c(cc1Cl)C=CC1(CCN(CC(=O)NC3CCCC3)CC1)O2`, the cytotoxicity at 10 µM was found to be 17%.

Consider `O=C(NCc1ccncc1)c1nc2c(o1)CN(C(=O)c1cccnc1)C2`, for which the cytotoxicity at 10 µM came to 1.21%.

For the compound `Cc1nccc(CC2COCCN(c3cnccn3)C2)n1` (stereo not given), the cytotoxicity at 10 µM amounted to 0.933%.

For the compound `CCc1cnc2c(c1Nc1cccc(OC)c1)c(=O)n(C)c(=O)n2C`, the cytotoxicity at 10 µM stood at 12.6%.

As to `COCCn1ccnc1C1CCCN(C(=O)c2ccncc2F)C1` (stereo not given), the cytotoxicity at 10 µM was 0.0773%.

In the case of `CS(=O)(=O)NC1CC2(CCN(CC3CC3)CC2)Oc2ccccc21` (stereo not given), the cytotoxicity at 10 µM was -5.34%.

On to `CC(C)c1nccn1C1CCCN(C(=O)CN(C)C2CC2)C1` (stereo not given), for which the cytotoxicity at 10 µM is -4.3%.

For the compound `COc1ccc(Br)c(C(=O)NCC2CC2)c1`, the cytotoxicity at 10 µM came to 23.4%.

As to `Cc1n[nH]c2c1C(c1ccc(O)c(Cl)c1)SCC(=O)N2` (stereo not given), the cytotoxicity at 10 µM turned out to be 10.4%.

Take `CN1CCN(c2cc(CNCc3cccc4c3OCO4)ccn2)CC1`: the cytotoxicity at 10 µM was -5.31%.
